Assay results reported in paper PMC6690775 (FEBS letters, 2019).
Like-named read-outs stand apart in the source and are kept apart here.

Key:
[1] = target: T1, Hsp70-NBD (Homo sapiens, UniProt P0DMV8); test: Competitive inhibition of ATPase activity; format: biochemical
In short: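 Human Hsp70-NBD (residues 1–381) was expressed in E. coli Rosetta2(DE3) with a TEV-cleaved His6 tag and purified by Ni, size-exclusion and Blue columns. Phosphate release (EnzChek; PNP 0.2 U, MESG 0.2 μM) was measured with inhibitor at 0–3 mM and ATP 50 μM final. A360 was read each minute for 60 min at 25 °C in triplicate, minus no-enzyme control. IC50 came from a one-site logIC50 fit of fractional activity; Kiapp came from a Morrison fit of V0.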

[2] = target: T2, Hsc70-NBD (Homo sapiens, UniProt P11142); test: ITC binding of modified ADP analogues to Hsc70-NBD; conditions: for ΔΗ: binding enthalpy change; for ΔS: binding entropy change
[3] = target: T3, mortalin-NBD (Homo sapiens, UniProt P38646); test: ITC binding of modified ADP analogues to mortalin-NBD; conditions: for ΔΗ: binding enthalpy change; for ΔS: binding entropy change
[4] = target: T2, Hsc70-NBD; test: Competitive inhibition of ATPase activity; format: biochemical
In short: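 PNP/MESG coupling (0.2 U, 0.2 μM, 10 min, 25 °C); ATP at 50 μM final started reaction; A360 read each minute for 60 min, 25 °C; triplicates minus no-enzyme control. IC50 from one-site logIC50 fit of fractional activity; Kiapp from Morrison fit constrained by prior KM.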

[5] = target: T1, Hsp70-NBD; test: ITC binding of modified ADP analogues to Hsp70-NBD; conditions: for ΔΗ: binding enthalpy change; for ΔS: binding entropy change
[6] = target: T3, mortalin-NBD; test: Competitive inhibition of ATPase activity; format: biochemical; conditions: for inhibition of ATP hydrolysis of mortalin-NBD (in words): compared with ADP
In short: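 Human mortalin-NBD (residues 52–431) was expressed in E. coli Rosetta2(DE3) with a TEV-cleaved His6 tag, then purified by Ni, size-exclusion and Blue columns. Enzyme in binding buffer (HEPES pH 7.8, MgCl2, KCl) was mixed with PNP/MESG and inhibitor at 0–3 mM. ATP was added to 50 μM final, and A360 was read every minute for 60 min at 25 °C, in triplicate, minus no-enzyme control. IC50 came from a one-site logIC50 fit. Kiapp came from a Morrison fit constrained by Et 1 μM, ATP 50 μM and a previously determined KM.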

[7] = target: T3, mortalin-NBD; conditions: previously reported; cited from earlier work
[8] = mortalin-NBD, ITC Kd relative to ADP
[9] = read-out: KIapp, mortalin-NBD 1 μM, ATP 50 μM, 25 °C, Morrison fit

T2 sequence (P11142 1-385): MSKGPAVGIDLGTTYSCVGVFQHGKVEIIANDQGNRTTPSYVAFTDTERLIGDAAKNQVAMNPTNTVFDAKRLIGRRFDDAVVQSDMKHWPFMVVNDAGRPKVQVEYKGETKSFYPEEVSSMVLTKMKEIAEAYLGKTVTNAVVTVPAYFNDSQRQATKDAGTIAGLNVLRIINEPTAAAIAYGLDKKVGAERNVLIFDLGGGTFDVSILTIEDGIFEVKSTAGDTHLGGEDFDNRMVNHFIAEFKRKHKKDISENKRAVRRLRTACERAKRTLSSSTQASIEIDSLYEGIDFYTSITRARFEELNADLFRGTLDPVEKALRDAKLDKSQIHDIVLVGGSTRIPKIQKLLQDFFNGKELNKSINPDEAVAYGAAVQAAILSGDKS
T3 sequence (P38646 52-431): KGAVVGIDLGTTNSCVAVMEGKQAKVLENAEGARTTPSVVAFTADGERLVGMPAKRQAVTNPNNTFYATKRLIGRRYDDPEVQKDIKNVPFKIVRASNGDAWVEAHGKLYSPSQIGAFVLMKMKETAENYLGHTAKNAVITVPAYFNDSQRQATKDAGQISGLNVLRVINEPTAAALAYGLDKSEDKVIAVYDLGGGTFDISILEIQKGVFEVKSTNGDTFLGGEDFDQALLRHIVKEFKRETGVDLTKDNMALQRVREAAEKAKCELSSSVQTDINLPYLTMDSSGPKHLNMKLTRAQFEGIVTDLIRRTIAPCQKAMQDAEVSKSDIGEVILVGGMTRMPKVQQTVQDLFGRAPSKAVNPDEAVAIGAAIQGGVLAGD
T1 sequence (P0DMV8 1-381): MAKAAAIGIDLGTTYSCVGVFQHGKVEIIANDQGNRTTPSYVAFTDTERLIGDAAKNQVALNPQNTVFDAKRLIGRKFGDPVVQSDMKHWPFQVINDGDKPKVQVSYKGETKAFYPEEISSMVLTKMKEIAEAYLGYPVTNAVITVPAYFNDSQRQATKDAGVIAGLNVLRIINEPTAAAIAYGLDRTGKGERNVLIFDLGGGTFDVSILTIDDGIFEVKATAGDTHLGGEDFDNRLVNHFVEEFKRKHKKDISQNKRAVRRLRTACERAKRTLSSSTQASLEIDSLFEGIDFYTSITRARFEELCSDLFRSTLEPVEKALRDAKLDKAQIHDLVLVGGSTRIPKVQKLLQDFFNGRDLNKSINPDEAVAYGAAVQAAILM

| Compound | ΔΗ ([3]; ITC, 25 °C, mortalin-NBD) | ΔS ([3]; ITC, 25 °C, mortalin-NBD) | affinity tighter than ADP [3, 8] | inhibition of ATP hydrolysis of mortalin-NBD (in words) [6] | Kd [3] | IC50 [6] | Ki [6] | IC50 [1] | Ki [1] | Kd [2] | ΔΗ ([2]; ITC, 25 °C, Hsc70-NBD) | ΔS ([2]; ITC, 25 °C, Hsc70-NBD) | IC50 [4] | Ki [4] | Kd [5] | ΔΗ ([5]; ITC, 25 °C, Hsp70-NBD) | ΔS ([5]; ITC, 25 °C, Hsp70-NBD) | other results |
| --- | --- | --- | --- | --- | --- | --- | --- | --- | --- | --- | --- | --- | --- | --- | --- | --- | --- | --- |
| Nc1nc(Cl)nc2c1ncn2[C@@H]1O[C@H](COP(=O)(O)OP(=O)(O)O)[C@@H](O)[C@H]1O [2-Cl ADP] | -4.54 ± 0.172 kcal/mol | 45.4 ± 3.04 J/mol·K | ~ 3 fold | more effectively compared to ADP | – | – | – | – | – | – | – | – | – | – | – | – | – | inhibition of Hsp70-NBD (in words) [1]: no reliably demonstrable inhibition; binding to Hsc70-NBD (in words) ([2]; ITC): did not yield data that could be fitted; Kd ([3]; ITC, 25 °C, mortalin-NBD): 1.77 µM; inhibition of Hsc70-NBD (in words) [4]: no reliably demonstrable inhibition; binding to Hsp70-NBD (in words) ([5]; ITC): did not yield data that could be fitted; Ki [6, 9]: 45.1 ± 2.42 µM |
| CSc1nc(N)c2ncn([C@@H]3O[C@H](COP(=O)(O)OP(=O)(O)O)[C@@H](O)[C@H]3O)c2n1 [2-MeS ADP, 2-methylthio-adenosine-5’-diphosphate] | -2.96 ± 0.865 kcal/mol | 54.5 ± 16.5 J/mol·K | – | – | 9.81 µM | 902 µM | 523 ± 98.3 µM | – | – | – | – | – | – | – | – | – | – | inhibition of Hsp70-NBD (in words) [1]: no reliably demonstrable inhibition; binding to Hsc70-NBD (in words) ([2]; ITC): did not yield data that could be fitted; decrease in affinity compared to ADP [3, 8]: ~2 fold; inhibition of Hsc70-NBD (in words) [4]: no reliably demonstrable inhibition; binding to Hsp70-NBD (in words) ([5]; ITC): did not yield data that could be fitted |
| Cc1cccc(CNc2ncnc3c2ncn3[C@@H]2O[C@H](COP(=O)(O)OP(=O)(O)O)[C@@H](O)[C@H]2O)c1 [6-(3-MeBn) ADP, N6-(3-methylbenzyl)adenosine-5’-diphosphate] | -3.13 ± 0.0545 kcal/mol | 50.2 ± 1.73 J/mol·K | – | – | 11.4 µM | 1430 µM | 675 ± 99.4 µM | 1870 µM | 1300 ± 148 µM | 3.35 µM | -10.22 ± 0.906 kcal/mol | −41.10 ± 12.94 J/mol·K | 8040 µM | 682 ± 179 µM | 0.252 µM | -4.787 ± 0.225 kcal/mol | 58.44 ± 3.96 J/mol·K | – |
| O=P(O)(O)OP(=O)(O)OC[C@H]1O[C@@H](n2cnc3c(NCc4ccccc4)ncnc32)[C@H](O)[C@@H]1O [6-Bn ADP, N6-benzyladenosine-5’-diphosphate] | -2.99 ± 0.839 kcal/mol | 61.8 ± 12.1 J/mol·K | ~ 1.5 fold | more effectively compared to ADP | 3.52 µM | 119 µM | 86.5 ± 10.3 µM | 2330 µM | 1610 ± 137 µM | 0.159 µM | -4.077 ± 0.0645 kcal/mol | 72.13 ± 2.77 J/mol·K | 1470 µM | 295 ± 67.2 µM | 2.16 µM | -3.941 ± 1.02 kcal/mol | 53.04 ± 14.20 J/mol·K | – |
| O=P(O)(O)OP(=O)(O)OC[C@H]1O[C@@H](n2cnc3c(NCc4ccco4)ncnc32)[C@H](O)[C@@H]1O [6-Fu ADP, N6-furfuryladenosine-5’-diphosphate] | -5.04 ± 0.277 kcal/mol | 28.7 ± 6.85 J/mol·K | – | – | 5.84 µM | 558 µM | 565 ± 49.6 µM | 3240 µM | 1860 ± 172 µM | 8.7 µM | -5.457 ± 0.514 kcal/mol | 19.22 ± 5.06 J/mol·K | 6780 µM | 723 ± 179 µM | 4.27 µM | -2.395 ± 0.562 kcal/mol | 68.77 ± 8.28 J/mol·K | – |
| O=P(O)(O)OP(=O)(O)OC[C@H]1O[C@@H](n2cnc3c(NCCc4ccccc4)ncnc32)[C@H](O)[C@@H]1O [6-PheEt ADP, N6-(2-phenylethyl)adenosine-5’-diphosphate] | -8.1 ± 0.495 kcal/mol | −10.4 ± 5.17 J/mol·K | ~ 1.25 fold | more effectively compared to ADP | 4.19 µM | 173 µM | 97.3 ± 9.96 µM | 3120 µM | 1160 ± 189 µM | 0.237 µM | -4.316 ± 0.022 kcal/mol | 65.31 ± 1.22 J/mol·K | 2100 µM | 445 ± 101 µM | 0.143 µM | -10.8 ± 0.208 kcal/mol | −22.97 ± 3.25 J/mol·K | – |
| O=P(O)(O)OP(=O)(O)OC[C@H]1O[C@@H](n2cnc3c(NC4CCCCC4)ncnc32)[C@H](O)[C@@H]1O [6-cHe ADP, N6-cyclohexyladenosine-5’-diphosphate] | -5.28 ± 0.0693 kcal/mol | 18.84 ± 0.87 J/mol·K | – | weakest inhibition | 14.1 µM | 1600 µM | 733 ± 82.1 µM | 2490 µM | 1240 ± 164 µM | 0.357 µM | -6.006 ± 0.562 kcal/mol | 37.74 ± 7.36 J/mol·K | 2230 µM | 622 ± 183 µM | 0.199 µM | -4.967 ± 0.146 kcal/mol | 57.67 ± 0.64 J/mol·K | – |
| Nc1ncnc2c1ncn2[C@@H]1O[C@H](COP(=O)(O)OP(=O)(O)O)[C@@H](O)[C@H]1O [ADP, reference compound] | -6.52 ± 0.308 kcal/mol | 9.36 ± 4.48 J/mol·K | – | – | – | – | – | – | – | – | -7.359 ± 0.022 kcal/mol | 34.19 ± 1.55 J/mol·K | – | – | – | -5.731 ± 0.203 kcal/mol | 60.54 ± 3.65 J/mol·K | log IC50 ([1]; Hsp70-NBD, ATP 50 μM, one-site logIC50 fit): 2.697 ± 0.091; Ki ([1]; read-out: KIapp, Hsp70-NBD, ATP 50 μM, Morrison fit, ~ denotes ambiguous data): 440 ± 47.8 µM; Kd ([2]; ITC, 25 °C, Hsc70-NBD): 0.0665 µM; log IC50 ([4]; Hsc70-NBD, ATP 50 μM, one-site logIC50 fit): 2.734 ± 0.117; Ki ([4]; read-out: KIapp, Hsc70-NBD, ATP 50 μM, Morrison fit, ~ denotes ambiguous data): 239 ± 32.2 µM; Kd ([5]; ITC, 25 °C, Hsp70-NBD): 0.0435 µM; Kd [7]: 5.3 ± 0.106 µM; Ki [6, 9]: 353 ± 36.2 µM |
